Results from different studies.
Each line is one published result; the experiments were not run side by side. pIC50: −log10 of the molar value.
PRMT1: Protein arginine N-methyltransferase 1 (PRMT1, Homo sapiens, UniProt Q99873)
PANK3: Pantothenate kinase 3 (PANK3, Homo sapiens, UniProt Q9H999)
PDE10A: cAMP and cAMP-inhibited cGMP 3',5'-cyclic phosphodiesterase 10A (PDE10A, Homo sapiens, UniProt Q9Y233)
SLC6A3: Sodium-dependent dopamine transporter (SLC6A3, Homo sapiens, UniProt Q01959)
CHEK1: Serine/threonine-protein kinase Chk1 (CHEK1, Homo sapiens, UniProt O14757)
DDR2: Discoidin domain-containing receptor 2 (DDR2, Homo sapiens, UniProt Q16832)
TLR8: Toll-like receptor 8 (TLR8, Homo sapiens, UniProt Q9NR97)
Nuclear receptor ROR-gamma: Nuclear receptor ROR-gamma (Mus musculus, UniProt P51450)
SLC2A1: Solute carrier family 2, facilitated glucose transporter member 1 (SLC2A1, Homo sapiens, UniProt P11166)
PTPN22: Tyrosine-protein phosphatase non-receptor type 22 (PTPN22, Homo sapiens, UniProt Q9Y2R2)
HDAC5: Histone deacetylase 5 (HDAC5, Homo sapiens, UniProt Q9UQL6)

| Compound | target | test | conditions | pIC50 |
| --- | --- | --- | --- | --- |
| N=C(NCCCSC[C@H]1O[C@@H](n2cnc3c(NCCCc4ccccc4)ncnc32)[C@H](O)[C@@H]1O)NC1CCC1 | PRMT1 | enzyme activity, inhibitor, fluorescence |  | 6.60 |
| O=S(=O)(O)OC[C@H]1O[C@@](COS(=O)(=O)O)(O[C@H]2O[C@H](COS(=O)(=O)O)[C@@H](OS(=O)(=O)O)[C@H](OS(=O)(=O)O)[C@H]2OS(=O)(=O)O)[C@@H](OS(=O)(=O)O)[C@@H]1OS(=O)(=O)O | Coagulation factor XI (F11, Homo sapiens, UniProt P03951) | enzyme activity, inhibitor, absorbance | pH 7.4 | < 2.40 |
| CC(=O)SCCNC(=O)CCNC(=O)[C@H](O)C(C)(C)COP(=O)(O)OP(=O)(O)OC[C@H]1O[C@@H](n2cnc3c(N)ncnc32)[C@H](O)[C@@H]1OP(=O)(O)O | PANK3 | enzyme activity, inhibitor |  | 6.77 |
| CSc1ccc(/C=C2/C(C)=C(CC(=O)O)c3cc(F)ccc32)cc1 | PDE10A | enzyme activity, inhibitor |  | < 4.00 |
| Clc1ccc(C(c2ccccc2)c2nnnn2CCCN2CCC(Cc3ccccc3)CC2)cc1 (centres unmarked) | SLC6A3 | transporter uptake, inhibitor |  | 6.65 |
| COc1cc(C[C@H]2C(=O)OC[C@@H]2Cc2ccc(OC)c(OC)c2)ccc1O | PDE10A | enzyme activity, inhibitor |  | < 5.30 |
| CCn1ncc2c1-c1cnc(N)c(c1)O[C@H](C)c1cc(F)ccc1-c1nn(C)nc1C2 | Activated CDC42 kinase 1 (TNK2, Homo sapiens, UniProt Q07912) | enzyme activity, inhibitor, radiometric |  | 7.11 |
| COCCNC(=O)Nc1ccc2nc(-c3cccs3)c(-c3cccs3)nc2c1 | Acetyl-coenzyme A synthetase, cytoplasmic (ACSS2, Homo sapiens, UniProt Q9NR19) | enzyme activity, inhibitor, absorbance |  | ~6.22 |
| OCc1ccc(-c2ccc(-c3[nH]nc4c3Cc3cc(O)ccc3-4)cc2)cc1 | CHEK1 | enzyme activity, inhibitor |  | < 5.00 |
| OC[C@H]1O[C@@H](n2cnc3c(NCCCc4ccccc4)ncnc32)[C@H](O)[C@@H]1O | PRMT1 | enzyme activity, inhibitor, fluorescence |  | < 4.00 |
| Clc1ccc(C(c2ccccc2)c2nnnn2CCCCN2CCC(CCc3ccccc3)CC2)cc1 (centres unmarked) | SLC6A3 | transporter uptake, inhibitor |  | 6.35 |
| CNC(=O)c1cc2c(Oc3ccc(NC(=O)C4(C(=O)Nc5ccc(F)cc5)CC4)cc3)ccnc2cc1OC | DDR2 | enzyme activity, inhibitor, radiometric |  | 7.39 |
| Clc1ccc(CC2CCN(CCCCn3nnnc3C(c3ccccc3)c3ccccc3)CC2)cc1Cl | SLC6A3 | transporter uptake, inhibitor |  | 6.31 |
| Cc1cnc(-c2ccc(-c3ccc(NC(=O)Nc4c(F)cc(F)cc4F)cc3F)c3c2C(=O)NC3)[nH]1 | DDR2 | enzyme activity, inhibitor |  | 9.00 |
| Cc1cc(-c2ccnc3cc(Cl)ccc23)ccc1O | TLR8 | reporter gene, antagonist |  | 9.00 |
| O=C(O)C1=CCCN(CCON=C(c2ccccc2)c2ccccc2)C1 | Sodium- and chloride-dependent GABA transporter 1 (Slc6a1, Rattus norvegicus, UniProt P23978) | ligand displacement, radioligand |  | 6.41 |
| COc1ccc(CNc2c(CO)cnc3c(C4CC4)cc(C#N)cc23)cn1 | PDE10A | enzyme activity, inhibitor |  | < 5.00 |
| COc1cc(-c2ccc3c(c2)Nc2ncccc2NC3=O)ccc1[N+](=O)[O-] | CHEK1 | enzyme activity, inhibitor |  | < 5.00 |
| Cc1ccc(NC(=O)c2ccc(C)c(C(F)(F)F)c2)cc1C#Cc1nn(C2CCC(O)CC2)c2ncnc(N)c12 (centres unmarked) | DDR2 | enzyme activity, inhibitor, radiometric |  | 7.19 |
| C=C1CC[C@@H]([C@H](C)CC(=O)/C=C(\C)C(=O)O)[C@@]12CCC1=C2CC[C@H]2C(C)(C)C(=O)CC[C@]12C | ATP-citrate synthase (ACLY, Homo sapiens, UniProt P53396) | enzyme activity, inhibitor |  | < 4.70 |
| COc1cc(-c2ccc(-c3[nH]nc4c3Cc3cc(CNC5CCC(O)CC5)ccc3-4)cc2)ccc1O (centres unmarked) | CHEK1 | enzyme activity, inhibitor |  | 7.23 |
| COc1cc(O)c(C(CC(=O)N2CCCC2)c2ccc3c(c2)OCO3)c(OC)c1 (centres unmarked) | Nuclear receptor ROR-gamma | reporter gene |  | < 4.30 |

| Compound | target | test | conditions | pIC50 |
| --- | --- | --- | --- | --- |
| C/C(=N\O)c1ccc(-c2ccc(O)c(C)c2)c(Cl)c1O | SLC2A1 | transporter uptake, inhibitor, radiometric |  | 4.95 |
| Fc1ccc(C(c2ccc(F)cc2)c2nnnn2CCCCN2CCN(Cc3ccccc3)CC2)cc1 | SLC6A3 | transporter uptake, inhibitor |  | 6.84 |
| COc1cc(-c2ccc3c(c2)Nc2ccc(N)cc2NC3=O)ccc1[N+](=O)[O-] | CHEK1 | enzyme activity, inhibitor |  | 7.78 |
| O=C1NC(=O)C(Cc2ccc3cc(OCc4ccccc4F)ccc3c2)S1 (centres unmarked) | PANK3 | enzyme activity, inhibitor, radiometric |  | 5.30 |
| CN1C(=O)c2c(nn(Cc3ccc(-c4cccc(F)n4)cc3)c2Nc2ccccc2)N2C1=N[C@@H]1CCC[C@@H]12 | Dual specificity calcium/calmodulin-dependent 3',5'-cyclic nucleotide phosphodiesterase 1C (PDE1C, Homo sapiens, UniProt Q14123) | enzyme activity, inhibitor, radiometric |  | 10.28 |
| COC(=O)Cc1ccc2c(c1)NC(=O)c1ccc(-c3cn(C)cn3)cc1N2 | CHEK1 | enzyme activity, inhibitor |  | 5.11 |
| CC/C=C\C/C=C\C/C=C\C/C=C\C/C=C\CCCC(=O)O | DNA topoisomerase 1 (TOP1, Homo sapiens, UniProt P11387) | enzyme activity, inhibitor |  | 4.70 |
| C/C(=N\O)c1ccc(-c2cccc(O)c2)c(Cl)c1O | SLC2A1 | transporter uptake, inhibitor, radiometric |  | 4.80 |
| CC(C)N(C(=S)SSC(=S)N(C(C)C)C(C)C)C(C)C | PTPN22 | enzyme activity, inhibitor, fluorescence | pH 6.5 | 5.15 |
| N=C(NCCCO)NCCCSC[C@H]1O[C@@H](n2cnc3c(NCCCc4ccccc4)ncnc32)[C@H](O)[C@@H]1O | PRMT1 | enzyme activity, inhibitor, fluorescence |  | 5.31 |
| Clc1ccc(C(c2ccccc2)c2nnnn2CCCN2CCC(CCCc3ccccc3)CC2)cc1 (centres unmarked) | SLC6A3 | transporter uptake, inhibitor |  | 6.07 |
| CCN(CC)C(=O)c1cnn2c(-c3cccc(C(F)(F)F)c3)ccnc12 | TLR8 | reporter gene |  | < 4.70 |
| O=C1CSC(=S)N1NC(=S)SSC(=S)NN1C(=O)CSC1=S | PTPN22 | enzyme activity, inhibitor, fluorescence | pH 6.5 | 5.52 |
| CCN(CC)C(=O)CC(c1ccc2c(c1)OCO2)c1c(O)cc(OC)cc1OC (centres unmarked) | Nuclear receptor ROR-gamma | reporter gene |  | < 4.30 |
| COc1cc(-c2ccc3c(c2)Nc2ccc(CC(=O)NC(CO)c4ccccc4)cc2NC3=O)ccc1[N+](=O)[O-] (centres unmarked) | CHEK1 | enzyme activity, inhibitor |  | 7.57 |
| N=C(N)c1ccc(-c2ccc(-c3ccc(C(=N)N)nc3)o2)cc1 | PRMT1 | enzyme activity, inhibitor |  | 5.02 |
| Nc1ccc(-c2ccncc2)cc1NC(=O)N1CCCC1 | HDAC5 | enzyme activity, inhibitor |  | < 4.48 |
| Clc1ccc(C(c2ccccc2)c2nnnn2CCCCN2CCC(CCCc3ccccc3)CC2)cc1 (centres unmarked) | SLC6A3 | transporter uptake, inhibitor |  | 6.48 |
| O=c1cc(-c2ccc(-c3[nH]nc4c3Cc3cc(O)ccc3-4)cc2)cc[nH]1 | CHEK1 | enzyme activity, inhibitor |  | 5.90 |
| Clc1ccc(C(c2ccc(Cl)cc2)c2nnnn2CCCCN2CCC(Cc3ccccc3)CC2)cc1 | SLC6A3 | transporter uptake, inhibitor |  | 6.76 |
| CC(C)(C)OC(=O)NCCCCOc1ccc(Cl)cc1NC(=O)Nc1cnc(C#N)cn1 | CHEK1 | enzyme activity, inhibitor |  | 5.08 |
| CCCC[C@H](NC(=O)C1CN(C)C1)c1ncc(-c2cc3ccccc3nc2OC)[nH]1 | HDAC5 | enzyme activity, inhibitor |  | < 4.52 |
